Assay results reported in ChEMBL document CHEMBL4118229, “lH-Pyrazolo[3,4-b]quinolin-3-amine derivatives inhibit growth of colon cancer cells via apoptosis and sub G1 cell cycle arrest” (Bioorg Med Chem Lett, 2018).
Activity calls are given as the source filed them. The calls are words filed in the database; no cut-off is given here.

Tests used:
[1] = system: DU-145; experiment: Antiproliferative activity against human DU145 cells by MTT assay; assay type: functional, cell-based
[2] = system: MDA-MB-231; experiment: Antiproliferative activity against human MDA-MB-231 cells by MTT assay; assay type: functional, cell-based
[3] = system: MCF7; experiment: Antiproliferative activity against human MCF7 cells by MTT assay; assay type: functional, cell-based
[4] = system: PC-3; experiment: Antiproliferative activity against human PC3 cells by MTT assay; assay type: functional, cell-based
[5] = system: LN-229; experiment: Antiproliferative activity against human LN229 cells by MTT assay; assay type: functional, cell-based
[6] = system: A2780; experiment: Antiproliferative activity against human A2780 cells by MTT assay; assay type: functional, cell-based
[7] = system: HCT-116; experiment: Antiproliferative activity against human HCT116 cells by MTT assay; assay type: functional, cell-based
[8] = system: HCT-15; experiment: Antiproliferative activity against human HCT15 cells by MTT assay; assay type: functional, cell-based
[9] = system: HT-29; experiment: Antiproliferative activity against human HT-29 cells by MTT assay; assay type: functional, cell-based
[10] = system: LoVo; experiment: Antiproliferative activity against human LoVo cells by MTT assay; assay type: functional, cell-based
[11] = system: HEK293; experiment: Antiproliferative activity against human HEK293 cells by MTT assay; assay type: cell-based
[12] = system: HCT-116; experiment: Cytotoxicity against human HCT116 cells assessed as cell confluence at 10 to 30 uM up to 72 hrs (reference value: 60%); assay type: functional
[13] = system: HCT-116; experiment: Cytotoxicity against human HCT116 cells assessed as reduction in cell confluence at 10 to 30 uM after 20 hrs; assay type: functional, cell-based
[14] = system: HCT-116; experiment: Inhibition of colony formation in human HCT116 cells assessed as decrease in colony size at 5 to 20 uM; assay type: functional, cell-based
Method in brief: (§1)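 HCT116 colony formation assay with 5, 10 or 20 μM, or vehicle. Colony number, density and size recorded. Three independent repeats.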

[15] = system: HCT-116; experiment: Inhibition of colony formation in human HCT116 cells assessed as decrease in reduction in mean colony formation rate at 5 to 20 uM; assay type: functional, cell-based; method in brief: as §1
[16] = system: HCT-116; experiment: Cell cycle arrest in human HCT116 cells assessed as G1 phase accumulation at 5 uM after 24 hrs by propidium iodide staining-based flow cytometric analysis (reference value: 78.7%); assay type: functional
[17] = system: HCT-116; experiment: Cell cycle arrest in human HCT116 cells assessed as S phase accumulation at 5 uM after 24 hrs by propidium iodide staining-based flow cytometric analysis (reference value: 9.18%); assay type: functional
[18] = system: HCT-116; experiment: Cell cycle arrest in human HCT116 cells assessed as G2 phase accumulation at 5 uM after 24 hrs by propidium iodide staining-based flow cytometric analysis (reference value: 7.56%); assay type: functional
[19] = system: HCT-116; experiment: Cell cycle arrest in human HCT116 cells assessed as G1 phase accumulation at 10 uM after 24 hrs by propidium iodide staining-based flow cytometric analysis (reference value: 78.7%); assay type: functional
[20] = system: HCT-116; experiment: Cell cycle arrest in human HCT116 cells assessed as S phase accumulation at 10 uM after 24 hrs by propidium iodide staining-based flow cytometric analysis (reference value: 9.18%); assay type: functional
[21] = system: HCT-116; experiment: Cell cycle arrest in human HCT116 cells assessed as G2 phase accumulation at 10 uM after 24 hrs by propidium iodide staining-based flow cytometric analysis (reference value: 7.56%); assay type: functional
[22] = system: HCT-116; experiment: Cell cycle arrest in human HCT116 cells assessed as G1 phase accumulation at 20 uM after 24 hrs by propidium iodide staining-based flow cytometric analysis (reference value: 78.7%); assay type: functional
[23] = system: HCT-116; experiment: Cell cycle arrest in human HCT116 cells assessed as S phase accumulation at 20 uM after 24 hrs by propidium iodide staining-based flow cytometric analysis (reference value: 9.18%); assay type: functional
[24] = system: HCT-116; experiment: Cell cycle arrest in human HCT116 cells assessed as G2 phase accumulation at 20 uM after 24 hrs by propidium iodide staining-based flow cytometric analysis (reference value: 7.56%); assay type: functional
[25] = system: HCT-116; experiment: Cell cycle arrest in human HCT116 cells assessed as sub G1 phase accumulation after 24 hrs by propidium iodide staining-based flow cytometric analysis; assay type: functional
[26] = system: HCT-116; experiment: Induction of apoptosis in human HCT116 cells assessed as viable cells at 5 uM after 24 hrs by Alexa Fluor 488 Annexin V/MitoTracker red staining-based flow cytometric analysis (reference value: 92.5%); assay type: functional; settings: HCT-116, 24 h, read-out: Activity
[27] = system: HCT-116; experiment: Induction of apoptosis in human HCT116 cells assessed as apoptotic cells at 5 uM after 24 hrs by Alexa Fluor 488 Annexin V/MitoTracker red staining-based flow cytometric analysis (reference value: 7.48%); assay type: functional
[28] = system: HCT-116; experiment: Induction of apoptosis in human HCT116 cells assessed as viable cells at 10 uM after 24 hrs by Alexa Fluor 488 Annexin V/MitoTracker red staining-based flow cytometric analysis (reference value: 92.5%); assay type: functional; settings: HCT-116, 24 h, read-out: Activity
[29] = system: HCT-116; experiment: Induction of apoptosis in human HCT116 cells assessed as apoptotic cells at 10 uM after 24 hrs by Alexa Fluor 488 Annexin V/MitoTracker red staining-based flow cytometric analysis (reference value: 7.48%); assay type: functional
[30] = system: HCT-116; experiment: Induction of apoptosis in human HCT116 cells assessed as viable cells at 20 uM after 24 hrs by Alexa Fluor 488 Annexin V/MitoTracker red staining-based flow cytometric analysis (reference value: 92.5%); assay type: functional; settings: HCT-116, 24 h, read-out: Activity
[31] = system: HCT-116; experiment: Induction of apoptosis in human HCT116 cells assessed as apoptotic cells at 20 uM after 24 hrs by Alexa Fluor 488 Annexin V/MitoTracker red staining-based flow cytometric analysis (reference value: 7.48%); assay type: functional
[32] = system: HCT-116; experiment: Induction of apoptosis in human HCT116 cells assessed as viable cells at 30 uM after 24 hrs by Alexa Fluor 488 Annexin V/MitoTracker red staining-based flow cytometric analysis (reference value: 92.5%); assay type: functional; settings: HCT-116, 24 h, read-out: Activity
[33] = system: HCT-116; experiment: Induction of apoptosis in human HCT116 cells assessed as apoptotic cells at 30 uM after 24 hrs by Alexa Fluor 488 Annexin V/MitoTracker red staining-based flow cytometric analysis (reference value: 7.48%); assay type: functional
[34] = system: HCT-116; experiment: Induction of apoptosis in human HCT116 cells assessed as nuclear condensation at 5 to 10 uM after 24 hrs by DAPI staining-based fluorescent microscopic analysis; assay type: functional, cell-based
Method in brief: (§2)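 HCT116 cells given 5 or 10 μM, or vehicle, for 24 or 48 h. Cells fixed and stained with DAPI. Condensed and fragmented nuclei assessed by fluorescence microscopy at 40X.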

[35] = system: HCT-116; experiment: Induction of apoptosis in human HCT116 cells assessed as nuclear fragmentation at 5 to 10 uM after 24 hrs by DAPI staining-based fluorescent microscopic analysis; assay type: functional, cell-based; method in brief: as §2
[36] = system: HCT-116; experiment: Induction of apoptosis in human HCT116 cells assessed as chromatin condensation at 5 to 10 uM after 48 hrs by DAPI staining-based fluorescent microscopic analysis; assay type: functional, cell-based; method in brief: as §2
[37] = system: HCT-116; experiment: Cell cycle arrest in human HCT116 cells assessed as subG1 phase accumulation at 5 uM after 24 hrs by propidium iodide staining-based flow cytometric analysis (reference value: 3.81%); assay type: functional
[38] = system: HCT-116; experiment: Cell cycle arrest in human HCT116 cells assessed as subG1 phase accumulation at 10 uM after 24 hrs by propidium iodide staining-based flow cytometric analysis (reference value: 3.81%); assay type: functional
[39] = system: HCT-116; experiment: Cell cycle arrest in human HCT116 cells assessed as subG1 phase accumulation at 20 uM after 24 hrs by propidium iodide staining-based flow cytometric analysis (reference value: 3.81%); assay type: functional
[40] = system: HCT-116; experiment: Induction of apoptosis in human HCT116 cells after 24 hrs by Alexa Fluor 488 Annexin V/MitoTracker red staining-based flow cytometric analysis; assay type: functional, cell-based
[41] = system: LoVo; experiment: Cytotoxicity against human LoVo cells at 1 to 30 uM incubated for 72 hrs by inverted microscopy
[42] = system: HCT-15; experiment: Cytotoxicity against human HCT15 cells at 1 to 30 uM incubated for 72 hrs by inverted microscopy
[43] = system: HCT-116; experiment: Cytotoxicity against human HCT116 cells at 1 to 30 uM incubated for 72 hrs by inverted microscopy
[44] = system: HEK293; experiment: Cytotoxicity against human HEK293 cells at 1 to 30 uM incubated for 72 hrs by inverted microscopy; settings: hek293, 72 h

Compound: Cc1cc2cc3c(N)[nH]nc3nc2cc1C
- IC50 [1]: > 100 µM
- IC50 [2]: > 100 µM
- IC50 [3]: 78.8 µM
- IC50 [4]: > 100 µM
- IC50 [5]: 38.9 µM
- IC50 [6]: > 100 µM
- IC50 [7]: > 100 µM
- IC50 [8]: > 100 µM
- IC50 [9]: > 100 µM
- IC50 [10]: > 100 µM
- IC50 [11]: > 100 µM

Compound: Nc1[nH]nc2nc3ccccc3cc12
- IC50 [1]: > 100 µM
- IC50 [2]: > 100 µM
- IC50 [3]: 81.5 µM
- IC50 [4]: > 100 µM
- IC50 [5]: 7.8 µM
- IC50 [6]: 83.9 µM
- IC50 [7]: 67.7 µM
- IC50 [8]: 58.6 µM
- IC50 [9]: 95.7 µM
- IC50 [10]: 88.6 µM
- IC50 [11]: > 100 µM

Compound: COc1ccc2cc3c(N)n[nH]c3nc2c1
- IC50 [1]: 53.4 µM
- IC50 [2]: 50.6 µM
- IC50 [3]: 59.2 µM
- IC50 [4]: 87.1 µM
- IC50 [5]: 7.8 µM
- IC50 [6]: 56.6 µM
- IC50 [7]: 2.3 µM
- IC50 [8]: 9.6 µM
- IC50 [9]: 3.9 µM
- IC50 [10]: 10.2 µM
- IC50 [11]: 45.8 µM
- Activity [12]: <=20%
- Activity [13]: Active
- inhibition [14]: Active
- inhibition [15]: Active
- Activity [16]: 59.3%
- Activity [17]: 14.5%
- Activity [18]: 1.37%
- Activity [19]: 45.9%
- Activity [20]: 15.1%
- Activity [21]: 5.3%
- Activity [22]: 33.5%
- Activity [23]: 7.99%
- Activity [24]: 0.6%
- Activity [25]: Dose-dependent effect
- viability at 5 µM [26]: 77%
- Activity [27]: 22.9%
- viability at 10 µM [28]: 68.1%
- Activity [29]: 31.8%
- viability at 20 µM [30]: 66%
- Activity [31]: 34%
- viability at 30 µM [32]: 46.7%
- Activity [33]: 53.3%
- Activity [34]: Active
- Activity [35]: Active
- Activity [36]: Active
- Activity [37]: 22.4%
- Activity [38]: 32%
- Activity [39]: 55.9%
- Activity [40]: Dose-dependent effect
- Activity [41]: Active
- Activity [42]: Active
- Activity [43]: Active
- Activity [44]: Non-Toxic

Compound: COc1ccc2nc3[nH]nc(N)c3cc2c1
- IC50 [1]: 76.5 µM
- IC50 [2]: 62.3 µM
- IC50 [3]: 49.5 µM
- IC50 [4]: > 100 µM
- IC50 [5]: 93.7 µM
- IC50 [6]: 35.8 µM
- IC50 [7]: 57 µM
- IC50 [8]: 69.3 µM
- IC50 [9]: 85.2 µM
- IC50 [10]: 55.6 µM
- IC50 [11]: > 100 µM

Compound: Nc1n[nH]c2nc3cc(Cl)ccc3cc12
- IC50 [1]: > 100 µM
- IC50 [2]: 89.9 µM
- IC50 [3]: > 100 µM
- IC50 [4]: > 100 µM
- IC50 [5]: 58.6 µM
- IC50 [6]: 59.9 µM
- IC50 [7]: 56.6 µM
- IC50 [8]: 44.8 µM
- IC50 [9]: 42.3 µM
- IC50 [10]: 77.5 µM
- IC50 [11]: 36.6 µM

Compound: Nc1n[nH]c2nc3c(ccc4ccccc43)cc12
- IC50 [1]: > 100 µM
- IC50 [2]: > 100 µM
- IC50 [3]: 73.6 µM
- IC50 [4]: 59.7 µM
- IC50 [5]: 54.3 µM
- IC50 [6]: 13.5 µM
- IC50 [7]: 76.1 µM
- IC50 [8]: 68.6 µM
- IC50 [9]: 98.7 µM
- IC50 [10]: 80.6 µM
- IC50 [11]: > 100 µM

Compound: COc1cc2cc3c(N)n[nH]c3nc2cc1OC
- IC50 [1]: 73.4 µM
- IC50 [2]: 77.9 µM
- IC50 [3]: 72.1 µM
- IC50 [4]: 65.2 µM
- IC50 [5]: 26 µM
- IC50 [6]: 19.6 µM
- IC50 [7]: 40.8 µM
- IC50 [8]: 12.8 µM
- IC50 [9]: 19.4 µM
- IC50 [10]: 33.4 µM
- IC50 [11]: 81.1 µM

Compound: Cc1ccc2[nH]c3nnc(N)c-3cc2c1
- IC50 [1]: > 100 µM
- IC50 [2]: > 100 µM
- IC50 [3]: > 100 µM
- IC50 [4]: > 100 µM
- IC50 [5]: 61.2 µM
- IC50 [6]: 98.3 µM
- IC50 [7]: > 100 µM
- IC50 [8]: > 100 µM
- IC50 [9]: 32.9 µM
- IC50 [10]: 89.6 µM
- IC50 [11]: > 100 µM
